Results taken from ChEMBL document CHEMBL1154611 (J Med Chem, 2009).
Values after ≈ are worked out from the molar mass of the structure shown. Active and inactive are the calls of the source. The calls are words filed in the database; no cut-off is given here.

Legend:
Streptococcus pneumoniae [1] = test: Antibacterial activity against erythromycin-sensitive Streptococcus pneumoniae ATCC 6301; assay type: functional
Procedure, shortened: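 MIC, the minimal growth inhibitory concentration, was determined in routine screening against the highly erythromycin-sensitive strain Streptococcus pneumoniae ATCC6301.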

[2] = target: Voltage-gated inwardly rectifying potassium channel KCNH2 (Homo sapiens, UniProt Q12809); test: Inhibition of human ERG expressed in HEK cells; assay type: cell-based, HEK293
hERG (KCNH2) [3] = target: T1, hERG (KCNH2) (Homo sapiens, UniProt Q12809); test: Inhibition of human ERG expressed in HEK cells at 30 uM; assay type: cell-based, HEK293; settings: HEK cells expressing human ERG
hERG (KCNH2) [4] = target: T1, hERG (KCNH2); test: Inhibition of human ERG expressed in HEK cells at 300 uM; assay type: cell-based, HEK293; settings: HEK cells expressing human ERG
Motilin receptor = Motilin receptor (Oryctolagus cuniculus, UniProt A5A4K8); test: Agonist activity at motilin receptor in rabbit smooth muscle assessed as maximal possible tissue contraction; assay type: functional
Procedure, shortened: (§1)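 Rabbit smooth muscle contractility assay. EC50 is the concentration giving 50% of the maximal possible contraction. Tachyphylaxis is the % contractile response to an EC90 drug concentration after three cycles of administration and washout.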

[5] = Ratio of IC50 for human ERG to EC50 for rabbit motilin receptor agonism; assay type: functional
Procedure, shortened: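 The motilin EC50 came from the rabbit smooth muscle contraction assay, and the ratio of the two served as a cardiovascular safety predictor.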

[6] = target: Motilin receptor (Oryctolagus cuniculus) (UniProt A5A4K8); test: Agonist activity at motilin receptor in rabbit smooth muscle assessed as tachyphylaxis at EC90 concentration after 4th dose; assay type: functional; procedure, shortened: as §1
Escherichia coli = test: Antimicrobial activity against Escherichia coli; assay type: functional, organism-based
Procedure, shortened: (§2)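 MIC was determined across a panel of about 200 clinical isolates from a variety of specimens held in a university clinical microbiology collection, with about 10 isolates per species. The panel covers gut flora and organisms commonly known to develop antibiotic resistance.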

Corynebacterium jeikeium = test: Antimicrobial activity against Corynebacterium jeikeium; assay type: functional, organism-based; procedure, shortened: as §2
Moraxella catarrhalis = test: Antimicrobial activity against Moraxella catarrhalis; assay type: functional, organism-based; procedure, shortened: as §2
Clostridium perfringens = test: Antimicrobial activity against Clostridium perfringens; assay type: functional, organism-based
Procedure, shortened: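 MIC determined across a panel of about 200 clinical strains that represent gut flora and species known to develop antibiotic resistance. The panel included about 10 Clostridium perfringens isolates, taken from a variety of clinical specimens and held in the University of Rochester Medical Center clinical microbiology collection.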

Corynebacterium sp. = test: Antimicrobial activity against Corynebacterium sp.; assay type: functional, organism-based; procedure, shortened: as §2
Streptococcus pyogenes = test: Antimicrobial activity against Streptococcus pyogenes; assay type: functional, organism-based; procedure, shortened: as §2
Clostridioides difficile = test: Antimicrobial activity against Clostridium difficile; assay type: functional, organism-based; procedure, shortened: as §2
Haemophilus influenzae = test: Antimicrobial activity against Haemophilus influenzae; assay type: functional, organism-based; procedure, shortened: as §2
Staphylococcus aureus = test: Antimicrobial activity against Staphylococcus aureus; assay type: functional, organism-based; procedure, shortened: as §2
Staphylococcus = test: Antimicrobial activity against Staphylococcus coagulase; assay type: functional, organism-based; procedure, shortened: as §2
Enterococcus faecium = test: Antimicrobial activity against Enterococcus faecium; assay type: functional, organism-based; procedure, shortened: as §2
Klebsiella pneumoniae = test: Antimicrobial activity against Klebsiella pneumoniae; assay type: functional, organism-based; procedure, shortened: as §2
Streptococcus pneumoniae [7] = test: Antimicrobial activity against Streptococcus pneumoniae; assay type: functional, organism-based; procedure, shortened: as §2
Bacteroides fragilis = test: Antimicrobial activity against Bacteroides fragilis; assay type: functional, organism-based; procedure, shortened: as §2
Proteus mirabilis = test: Antimicrobial activity against Proteus mirabilis; assay type: functional, organism-based; procedure, shortened: as §2
Enterococcus faecalis = test: Antimicrobial activity against Enterococcus faecalis; assay type: functional, organism-based; procedure, shortened: as §2
Lactobacillus sp. = test: Antimicrobial activity against Lactobacillus sp.; assay type: functional, organism-based; procedure, shortened: as §2
Streptococcus equinus = test: Antimicrobial activity against Streptococcus bovis; assay type: functional, organism-based; procedure, shortened: as §2
Cutibacterium acnes = test: Antimicrobial activity against Propionibacterium acnes; assay type: functional, organism-based
Micrococcus luteus = test: Antimicrobial activity against Micrococcus luteus; assay type: functional, organism-based; procedure, shortened: as §2

T1 sequence (Q12809 whole entry): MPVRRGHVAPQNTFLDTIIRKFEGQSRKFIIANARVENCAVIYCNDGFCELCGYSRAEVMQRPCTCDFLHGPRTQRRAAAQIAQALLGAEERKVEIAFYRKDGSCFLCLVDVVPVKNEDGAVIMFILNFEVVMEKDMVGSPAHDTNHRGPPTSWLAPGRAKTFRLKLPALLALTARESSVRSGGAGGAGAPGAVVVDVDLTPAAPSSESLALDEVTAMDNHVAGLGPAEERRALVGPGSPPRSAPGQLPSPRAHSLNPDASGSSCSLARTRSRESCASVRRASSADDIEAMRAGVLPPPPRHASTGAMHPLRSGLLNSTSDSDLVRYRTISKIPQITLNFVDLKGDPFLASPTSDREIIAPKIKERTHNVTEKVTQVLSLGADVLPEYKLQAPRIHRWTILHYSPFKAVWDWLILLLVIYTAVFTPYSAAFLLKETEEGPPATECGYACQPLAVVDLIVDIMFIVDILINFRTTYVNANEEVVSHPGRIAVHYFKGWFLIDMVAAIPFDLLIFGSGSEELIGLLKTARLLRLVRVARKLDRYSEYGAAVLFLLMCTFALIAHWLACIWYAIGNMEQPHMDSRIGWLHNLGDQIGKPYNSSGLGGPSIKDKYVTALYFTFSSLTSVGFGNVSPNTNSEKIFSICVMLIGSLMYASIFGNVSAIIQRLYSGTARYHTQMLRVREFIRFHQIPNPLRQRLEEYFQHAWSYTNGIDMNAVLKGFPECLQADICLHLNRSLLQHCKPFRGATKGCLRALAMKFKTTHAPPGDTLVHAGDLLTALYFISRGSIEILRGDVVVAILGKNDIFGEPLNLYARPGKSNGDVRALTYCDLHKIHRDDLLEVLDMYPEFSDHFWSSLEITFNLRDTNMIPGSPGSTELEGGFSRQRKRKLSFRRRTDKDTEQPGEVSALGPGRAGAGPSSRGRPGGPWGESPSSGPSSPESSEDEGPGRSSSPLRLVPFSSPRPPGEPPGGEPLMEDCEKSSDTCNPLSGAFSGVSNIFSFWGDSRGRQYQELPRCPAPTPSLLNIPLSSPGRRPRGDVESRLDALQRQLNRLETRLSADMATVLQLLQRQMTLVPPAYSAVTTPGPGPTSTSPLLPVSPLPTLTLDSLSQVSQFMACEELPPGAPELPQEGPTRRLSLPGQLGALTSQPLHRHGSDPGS
Sequence of Motilin receptor (A5A4K8 whole entry): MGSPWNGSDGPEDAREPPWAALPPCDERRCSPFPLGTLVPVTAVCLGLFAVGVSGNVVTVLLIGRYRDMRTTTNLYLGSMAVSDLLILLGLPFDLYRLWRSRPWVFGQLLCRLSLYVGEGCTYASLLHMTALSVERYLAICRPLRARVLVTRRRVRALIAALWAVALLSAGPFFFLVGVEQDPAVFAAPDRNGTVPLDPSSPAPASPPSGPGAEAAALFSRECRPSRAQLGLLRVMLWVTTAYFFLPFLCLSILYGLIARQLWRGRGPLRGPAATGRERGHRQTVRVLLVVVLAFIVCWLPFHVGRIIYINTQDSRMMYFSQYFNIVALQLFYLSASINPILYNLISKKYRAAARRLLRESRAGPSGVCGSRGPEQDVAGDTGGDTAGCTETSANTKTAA
Sequence of Motilin receptor (Oryctolagus cuniculus) (A5A4K8 as listed by the source): as the sequence (A5A4K8 whole entry) above
Sequence of Voltage-gated inwardly rectifying potassium channel KCNH2 (Q12809 whole entry): as the sequence (Q12809 whole entry) above

Compound | MIC (Streptococcus pneumoniae [1]) | inhibition at 30 µM (hERG (KCNH2) [3]) | inhibition at 300 µM (hERG (KCNH2) [4]) | EC50 (Motilin receptor) | Activity [6] | also measured
CC[C@H]1OC(=O)[C@H](C)[C@@H](O[C@H]2C[C@@](C)(OC)[C@@H](O)[C@H](C)O2)[C@H](C)[C@@H](O[C@@H]2O[C@H](C)C[C@H](N(C)C(C)C)[C@H]2O)[C@](C)(O)C[C@@H](C)[C@H](O)[C@H](C)[C@@H](O)[C@]1(C)O [3 9-DIHYDRO-N-DESMETHYL-N-ISOPROPYLERYTHROMYCIN A] | 32 mg/L (≈ 41.9 µM) | 80% | 100% | 0.26 µM | 85% | IC50 [2]: 10 µM; Ratio IC50/EC50 [5]: 38
CC[C@H]1OC(=O)[C@H](C)[C@@H](O[C@H]2C[C@@](C)(OC)[C@@H](O)[C@H](C)O2)[C@H](C)[C@@H](O[C@@H]2O[C@H](C)C[C@H](N(C)C(C)C)[C@H]2O)[C@](C)(O)C[C@@H](C)[C@H](OCC(=O)NC2CCOCC2)[C@H](C)[C@@H](O)[C@]1(C)O | > 128 mg/L | 23% | 67% | 0.12 µM | 88% | –
CC[C@H]1OC(=O)[C@H](C)[C@@H](O[C@H]2C[C@@](C)(OC)[C@@H](O)[C@H](C)O2)[C@H](C)[C@@H](O[C@@H]2O[C@H](C)C[C@H](N(C)C(C)C)[C@H]2O)[C@](C)(O)C[C@@H](C)[C@H](OCC(=O)NC2CCC2)[C@H](C)[C@@H](O)[C@]1(C)O | 128 mg/L (≈ 146 µM) | 64% | 100% | 0.028 µM | 75% | –
CC[C@H]1OC(=O)[C@H](C)[C@@H](O[C@H]2C[C@@](C)(OC)[C@@H](O)[C@H](C)O2)[C@H](C)[C@@H](O[C@@H]2O[C@H](C)C[C@H](N(C)C(C)C)[C@H]2O)[C@](C)(O)C[C@@H](C)[C@H](OCC(N)=O)[C@H](C)[C@@H](O)[C@]1(C)O | > 128 mg/L | 10% | 51% | 0.052 µM | 92% | –
CC[C@H]1OC(=O)[C@H](C)[C@@H](O[C@H]2C[C@@](C)(OC)[C@@H](O)[C@H](C)O2)[C@H](C)[C@@H](O[C@@H]2O[C@H](C)C[C@H](N(C)C(C)C)[C@H]2O)[C@](C)(O)C[C@@H](C)[C@H](OCC(=O)NC2CC2)[C@H](C)[C@@H](O)[C@]1(C)O | 128 mg/L (≈ 149 µM) | 23% | 60% | 0.031 µM | 82% | –
CC[C@H]1OC(=O)[C@H](C)[C@@H](O[C@H]2C[C@@](C)(OC)[C@@H](O)[C@H](C)O2)[C@H](C)[C@@H](O[C@@H]2O[C@H](C)C[C@H](N(C)C(C)C)[C@H]2O)[C@](C)(O)C[C@@H](C)[C@H](OCC(=O)NCCO)[C@H](C)[C@@H](O)[C@]1(C)O | 128 mg/L (≈ 148 µM) | 29% | 68% | 0.12 µM | 87% | –
CC[C@H]1OC(=O)[C@H](C)[C@@H](O[C@H]2C[C@@](C)(OC)[C@@H](O)[C@H](C)O2)[C@H](C)[C@@H](O[C@@H]2O[C@H](C)C[C@H](N(C)C(C)C)[C@H]2O)[C@](C)(O)C[C@@H](C)[C@H](OCC(=O)NC)[C@H](C)[C@@H](O)[C@]1(C)O | > 128 mg/L | – | – | 0.058 µM | 89% | Activity (Escherichia coli): inactive; Activity (Corynebacterium jeikeium): inactive; Activity (Moraxella catarrhalis): inactive; Activity (Clostridium perfringens): inactive; Activity (Corynebacterium sp.): inactive; Activity (Streptococcus pyogenes): inactive; Activity (Clostridioides difficile): inactive; Activity (Haemophilus influenzae): inactive; Activity (Staphylococcus aureus): inactive; Activity (Staphylococcus): inactive; Activity (Enterococcus faecium): inactive; Activity (Klebsiella pneumoniae): inactive; Activity (Streptococcus pneumoniae [7]): inactive; Activity (Bacteroides fragilis): inactive; Activity (Proteus mirabilis): inactive; Activity (Enterococcus faecalis): inactive; Activity (Lactobacillus sp.): inactive; Activity (Streptococcus equinus): inactive; Activity (Cutibacterium acnes): inactive; Activity (Micrococcus luteus): inactive
